Test results reported in article PMC10849882 (The Journal of Cell Biology, 2024).

What was measured:
[1] = biological target: IMPDH1(595)-Y12A (Homo sapiens, UniProt P20839, Y12A); test: IMPDH1 activity assay, GTP inhibition; assay type: biochemical
Procedure, shortened: (§1)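 Enzyme at 1 µM in pH 7.0 HEPES/KCl/DTT activity buffer, preincubated 30 min at 20°C with 1 mM ATP, 1 mM IMP, 1 mM MgCl2 and graded GTP. Reaction started with 300 µM NAD+. NADH followed at 340 nm (25°C, per minute, 15 min) against a standard curve. Specific activity from the 2–7 min slope; three measurements per point. IC50 and Hill coefficient from a least-squares four-parameter fit, 90% confidence intervals.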

[2] = biological target: IMPDH1(595)-S477D (Homo sapiens, UniProt P20839, S477D); test: IMPDH1 activity assay, GTP inhibition; assay type: biochemical
Chain of IMPDH1(595)-S477D (P20839 1-509 S477D): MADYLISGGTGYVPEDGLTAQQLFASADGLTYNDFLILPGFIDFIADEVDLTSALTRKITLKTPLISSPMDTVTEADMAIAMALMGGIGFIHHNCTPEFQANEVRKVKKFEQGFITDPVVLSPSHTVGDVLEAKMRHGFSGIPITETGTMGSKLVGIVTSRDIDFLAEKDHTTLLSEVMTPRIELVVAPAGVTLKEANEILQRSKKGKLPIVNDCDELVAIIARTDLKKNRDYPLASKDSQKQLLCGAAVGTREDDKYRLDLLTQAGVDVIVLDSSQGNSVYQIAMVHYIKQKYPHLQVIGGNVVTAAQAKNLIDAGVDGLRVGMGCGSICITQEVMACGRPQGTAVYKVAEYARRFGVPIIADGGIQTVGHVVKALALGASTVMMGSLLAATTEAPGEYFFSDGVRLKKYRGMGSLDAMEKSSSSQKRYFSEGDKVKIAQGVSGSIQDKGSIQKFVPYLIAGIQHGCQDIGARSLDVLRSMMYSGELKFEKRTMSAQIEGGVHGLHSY
Procedure, shortened: (§2)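 Recombinant human retinal-variant enzyme (E. coli BL21(DE3), 6xHis-SUMO tag removed by ULP1, gel filtration). Enzyme diluted ≥100-fold to 1 µM in pH 7.0 HEPES/KCl/DTT buffer. Preincubated 30 min at 20°C with 1 mM ATP, 1 mM IMP, 1 mM MgCl2 and varying GTP. Started with 300 µM NAD+. NADH read at A340, 25°C, each minute for 15 min. Rate from a 2–7 min slope. Triplicate; four-parameter variable-slope fit with 90% CI.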

[3] = biological target: IMPDH1(546)-Y12A-S477D (Homo sapiens, UniProt P20839, S477D/Y12A); test: IMPDH1 activity assay, GTP inhibition; assay type: biochemical
Chain of IMPDH1(546)-Y12A-S477D (P20839 1-509 Y12A/S477D): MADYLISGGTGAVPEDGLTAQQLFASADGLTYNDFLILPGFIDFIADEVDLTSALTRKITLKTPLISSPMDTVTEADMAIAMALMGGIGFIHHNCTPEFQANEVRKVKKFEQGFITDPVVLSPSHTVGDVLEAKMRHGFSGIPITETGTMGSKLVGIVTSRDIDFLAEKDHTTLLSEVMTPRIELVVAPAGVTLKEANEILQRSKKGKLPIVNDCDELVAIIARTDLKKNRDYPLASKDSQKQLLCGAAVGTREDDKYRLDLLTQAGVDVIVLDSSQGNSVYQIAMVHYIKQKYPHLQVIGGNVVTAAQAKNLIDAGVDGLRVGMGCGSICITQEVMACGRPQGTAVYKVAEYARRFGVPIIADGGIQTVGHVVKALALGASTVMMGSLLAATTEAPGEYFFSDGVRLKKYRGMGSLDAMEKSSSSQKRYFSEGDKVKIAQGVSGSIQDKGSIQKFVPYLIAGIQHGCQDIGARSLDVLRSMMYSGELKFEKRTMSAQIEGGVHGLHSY
Procedure, shortened: as §1

[4] = biological target: IMPDH1(546)-Y12A (Homo sapiens, UniProt P20839, Y12A); test: IMPDH1 activity assay, GTP inhibition; assay type: biochemical
Chain of IMPDH1(546)-Y12A (P20839 1-509 Y12A): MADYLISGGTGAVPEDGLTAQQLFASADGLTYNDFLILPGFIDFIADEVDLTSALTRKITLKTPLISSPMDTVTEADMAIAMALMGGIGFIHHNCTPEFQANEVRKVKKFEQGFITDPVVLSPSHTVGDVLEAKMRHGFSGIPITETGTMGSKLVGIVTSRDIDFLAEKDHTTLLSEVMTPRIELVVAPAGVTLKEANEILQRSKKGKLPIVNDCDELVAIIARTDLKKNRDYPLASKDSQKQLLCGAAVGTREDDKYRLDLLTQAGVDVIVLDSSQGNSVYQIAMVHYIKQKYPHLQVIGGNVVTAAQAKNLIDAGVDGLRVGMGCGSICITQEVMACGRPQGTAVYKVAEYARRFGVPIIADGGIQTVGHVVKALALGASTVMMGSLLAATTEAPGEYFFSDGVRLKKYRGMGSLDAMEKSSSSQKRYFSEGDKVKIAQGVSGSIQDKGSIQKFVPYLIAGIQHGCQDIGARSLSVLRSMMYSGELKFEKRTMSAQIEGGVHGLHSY
Procedure, shortened: as §1

[5] = biological target: IMPDH1(546)-WT (Homo sapiens, UniProt P20839); test: IMPDH1 activity assay, GTP inhibition; assay type: biochemical
Chain of IMPDH1(546)-WT (P20839 1-509 limits assumed): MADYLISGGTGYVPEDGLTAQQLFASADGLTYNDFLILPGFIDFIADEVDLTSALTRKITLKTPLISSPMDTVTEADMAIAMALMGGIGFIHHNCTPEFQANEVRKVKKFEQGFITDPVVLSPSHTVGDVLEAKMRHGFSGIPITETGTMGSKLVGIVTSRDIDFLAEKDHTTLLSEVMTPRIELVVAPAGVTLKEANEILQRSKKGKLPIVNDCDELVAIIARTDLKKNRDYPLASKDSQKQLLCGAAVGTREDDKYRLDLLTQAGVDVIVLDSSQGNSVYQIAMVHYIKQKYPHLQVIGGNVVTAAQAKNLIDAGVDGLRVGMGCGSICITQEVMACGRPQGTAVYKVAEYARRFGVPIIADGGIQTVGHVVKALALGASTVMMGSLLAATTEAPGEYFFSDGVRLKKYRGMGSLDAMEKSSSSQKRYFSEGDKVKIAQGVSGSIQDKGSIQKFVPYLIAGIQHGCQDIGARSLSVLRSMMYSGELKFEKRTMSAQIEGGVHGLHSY
Procedure, shortened: as §2

[6] = biological target: IMPDH1(595)-Y12A-S477D (Homo sapiens, UniProt P20839, S477D/Y12A); test: IMPDH1 activity assay, GTP inhibition; assay type: biochemical
Chain of IMPDH1(595)-Y12A-S477D (P20839 1-509 Y12A/S477D): as the sequence (P20839 1-509 Y12A/S477D) above
Procedure, shortened: as §1

[7] = biological target: IMPDH1(595)-WT (Homo sapiens, UniProt P20839); test: IMPDH1 activity assay, GTP inhibition; assay type: biochemical
Chain of IMPDH1(595)-WT (P20839 1-558 isoform P20839-3 limits assumed): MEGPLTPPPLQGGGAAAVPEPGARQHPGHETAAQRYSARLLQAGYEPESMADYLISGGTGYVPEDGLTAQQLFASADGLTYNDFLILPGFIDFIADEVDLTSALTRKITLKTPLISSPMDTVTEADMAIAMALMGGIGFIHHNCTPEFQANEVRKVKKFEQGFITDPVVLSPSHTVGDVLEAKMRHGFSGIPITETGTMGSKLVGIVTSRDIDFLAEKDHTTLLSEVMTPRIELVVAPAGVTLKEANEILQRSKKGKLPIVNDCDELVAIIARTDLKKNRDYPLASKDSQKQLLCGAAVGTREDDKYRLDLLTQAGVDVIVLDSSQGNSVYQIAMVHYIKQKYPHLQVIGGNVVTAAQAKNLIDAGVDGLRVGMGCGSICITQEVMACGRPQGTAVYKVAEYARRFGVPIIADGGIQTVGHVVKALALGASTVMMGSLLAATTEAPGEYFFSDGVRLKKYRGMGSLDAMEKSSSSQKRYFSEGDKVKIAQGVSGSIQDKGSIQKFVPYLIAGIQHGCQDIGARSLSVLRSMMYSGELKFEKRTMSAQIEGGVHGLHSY
Procedure, shortened: as §2

[8] = biological target: IMPDH1(546)-S477D (Homo sapiens, UniProt P20839, S477D); test: IMPDH1 activity assay, GTP inhibition; assay type: biochemical
Chain of IMPDH1(546)-S477D (P20839 1-509 S477D): as the sequence (P20839 1-509 S477D) above
Procedure, shortened: as §2

[9] = tested on: HeLa cells; test: Ribavirin-induced IMPDH filament assembly in cells, immunofluorescence; assay type: cell-based, human; conditions: 1 mM ribavirin for 2 h
Procedure, shortened: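 HeLa (ATCC CCL-2) in DMEM/10% FBS, 37°C, 5% CO2. Seeded 4×10^4 cells/well on chambered glass slides and transfected next day with 328 ng plasmid (TransIT-HeLaMONSTER). After 48 h, fixed in 4% paraformaldehyde and Triton-permeabilised. Stained with anti-IMPDH2 (endogenous plus transfected), anti-FLAG and DAPI. Imaged by widefield 40×. Two biological replicates, ≥100 cells counted per condition.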

[10] = Hill coefficient of GTP inhibition curve

Chain of IMPDH1(595)-Y12A (P20839 1-509 Y12A): as the sequence (P20839 1-509 Y12A) above

| IC50 [1] [µM] | Hill best-fit [1, 10] | IC50 [2] [µM] | Hill best-fit [2, 10] | IC50 [3] [µM] | Hill best-fit [3, 10] | IC50 [4] [µM] | Hill best-fit [4, 10] | IC50 [5] [µM] | Hill best-fit [5, 10] | IC50 [6] [µM] | Hill best-fit [6, 10] | IC50 [7] [µM] | Hill best-fit [7, 10] | IC50 [8] [µM] | Hill best-fit [8, 10] | SMILES | Percentage of transfected cells containing filaments ([9]; cells transfected with FLAG-tagged IMPDH1(546)-S477A) [%] | Percentage of transfected cells containing filaments ([9]; cells transfected with FLAG-tagged IMPDH1(546)-S477D) [%] | Percentage of transfected cells containing filaments ([9]; cells transfected with FLAG-tagged IMPDH1(595)-S477D) [%] |
| --- | --- | --- | --- | --- | --- | --- | --- | --- | --- | --- | --- | --- | --- | --- | --- | --- | --- | --- | --- |
| 473 | 4.5 | 603 | 3.7 | 458 | 4.2 | 538 | 4.0 | 757 | 4.6 | 464 | 4.1 | 1150 | 2.3 | 486 | 3.7 | Nc1nc2c(ncn2[C@@H]2O[C@H](COP(=O)(O)OP(=O)(O)OP(=O)(O)O)[C@@H](O)[C@H]2O)c(=O)[nH]1 [GTP, guanosine triphosphate] |  |  |  |
|  |  |  |  |  |  |  |  |  |  |  |  |  |  |  |  | NC(=O)c1ncn([C@@H]2O[C@H](CO)[C@@H](O)[C@H]2O)n1 [ribavirin] | 100 | 2 | 2 |
